How the values were obtained:
Assay type in all cases: functional, cell-based
Details in all cases: HCT-116, 48 h
HCT-116 [1] = experiment: Cytotoxicity against P21 deficient human HCT116 cells after 48 hrs by MTS assay
Method in brief: (§1)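 HCT116 colon tumour lines (wild type and isogenic p53- or p21-deficient, p21 disrupted by homologous recombination) grown in McCoy's 5A with 10% FBS, penicillin/streptomycin, L-glutamine and sodium pyruvate at 37 °C, 5% CO2. Seeded per well at 3000 (p53+, p53-), 4000 (p21+) or 6000 (p21-) cells. After 24 h, medium was replaced. Cells were exposed to varying concentrations for 48 h, and MTS bioreduction was read at 490 nm.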

HCT-116 [2] = experiment: Cytotoxicity against P21+ wild type human HCT116 cells after 48 hrs by MTS assay; method in brief: as §1
HCT-116 [3] = experiment: Cytotoxicity against P53 deficient human HCT116 cells after 48 hrs by MTS assay; method in brief: as §1
HCT-116 [4] = experiment: Cytotoxicity against P53+ wild type human HCT116 cells after 48 hrs by MTS assay; method in brief: as §1

CC(=O)O[C@H]1CC[C@@]2(C)[C@@H](CC[C@]3(C)/C(=C(C)/C=C/C=C(C)/C=C/C=C(\C)C(=O)O)C(=O)C[C@@H]23)C1(C)C
IC50 (HCT-116 [1]): 3.86 µM | IC50 (HCT-116 [2]): > 4.92 µM

CC(=O)O[C@H]1CC[C@@]2(C)[C@@H](CC[C@]3(C)\C(=C(C)/C=C/C=C(C)/C=C/C=C(\C)C(=O)O)C(=O)C[C@@H]23)C1(C)C
IC50 (HCT-116 [1]): 3.98 µM | IC50 (HCT-116 [2]): > 4.92 µM

CC(/C=C/C=C(\C)C(=O)O)=C\C=C\C(C)=C1\C(=O)C[C@H]2[C@@]3(C)CCC(=O)C(C)(C)[C@@H]3CC[C@]12C [RHABDASTRELLIC ACID A]
IC50 (HCT-116 [1]): 3.49 µM | IC50 (HCT-116 [2]): > 5.39 µM

C\C(=C/C=C/C(C)=C1/C(=O)C[C@H]2[C@@]3(C)CCC(=O)C(C)(C)[C@@H]3CC[C@]12C)c1ccc(C)c(=O)o1 [STELLETIN A]
IC50 (HCT-116 [1]): 0.26 µM | IC50 (HCT-116 [2]): 4.46 µM

CC(/C=C/C=C(C)/C=C/C=C(\C)C(=O)O)=C1/C(=O)C[C@H]2[C@@]3(C)CCC(=O)C(C)(C)[C@@H]3CC[C@]12C [STELLETIN E]
IC50 (HCT-116 [3]): > 5.39 µM | IC50 (HCT-116 [4]): > 5.39 µM | IC50 (HCT-116 [1]): 0.039 µM | IC50 (HCT-116 [2]): 4.57 µM

CC(/C=C/C=C(\C)c1ccc(C)c(=O)o1)=C1/C(=O)C[C@H]2[C@@]3(C)CCC(=O)C(C)(C)[C@@H]3CC[C@]12C [STELLETTIN B]
IC50 (HCT-116 [3]): 8.23 µM | IC50 (HCT-116 [4]): 7.25 µM | IC50 (HCT-116 [1]): 0.043 µM | IC50 (HCT-116 [2]): 0.65 µM

CC(=O)O[C@H]1CC[C@@]2(C)[C@@H](CC[C@]3(C)\C(=C(C)/C=C/C=C(\C)c4ccc(C)c(=O)o4)C(=O)C[C@@H]23)C1(C)C [STELLETTIN C]
IC50 (HCT-116 [1]): 0.3 µM | IC50 (HCT-116 [2]): 2.45 µM

CC(=O)O[C@H]1CC[C@@]2(C)[C@@H](CC[C@]3(C)/C(=C(C)/C=C/C=C(\C)c4ccc(C)c(=O)o4)C(=O)C[C@@H]23)C1(C)C [STELLETTIN D]
IC50 (HCT-116 [1]): 0.31 µM | IC50 (HCT-116 [2]): 0.43 µM

Reference: ChEMBL document CHEMBL1159324, “Bioactive isomalabaricane triterpenes from the marine sponge Rhabdastrella globostellata” (J Nat Prod, 2002)
